From ChEMBL document CHEMBL4359881, “Novel antiacanthamoebic compounds belonging to quinazolinones” (Eur J Med Chem, 2019) come the findings set out here.

Active and inactive are the calls of the source. The rule behind the calls is not given here.

The subject of data set [1] is Acanthamoeba castellanii. Nature of the data set: Inhibition of Acanthamoeba castellanii T4 genotype ATCC 50492 excystation at 100 ug/ml incubated with pre-formed cysts for 72 hrs by hemocytometric method. The class given is functional, organism-based. In a few lines:
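Cysts were formed by plating 1×10^6 trophozoites on 1.5% non-nutrient agar at 30 °C for up to 2 weeks, then scraped into PBS. 1×10^5 cysts were incubated with compound in PYG at 30 °C for 72 h, and emerging trophozoites were counted by hemocytometer. Duplicates; mean ± SE; two-tailed two-sample t-test.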

The test system of data set [2] is HaCaT. In words: Cytotoxicity against human HaCaT cells at 100 ug/ml incubated for 24 hrs by LDH release assay. The class given is cell-based. In a few lines: (§1)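 HaCaT keratinocytes were grown in RPMI-1640 with 10% FBS and Nu-serum and seeded to a monolayer over 24 h. Compound was applied for 24 h at 37 °C in 5% CO2, and LDH in the supernatant was measured. Medium alone gave the baseline and 0.1% Triton X-100 gave total lysis. Duplicates; mean ± SE.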
On the technique in general: Release of lactate dehydrogenase indicates damage to the cell membrane.

Data set [3] has as its system Acanthamoeba castellanii. In words: Antiamoebic activity against Acanthamoeba castellanii T4 genotype ATCC 50492 trophozites assessed as reduction in viable cells at 50 ug/ml incubated for 24 hrs by trypan blue staining based hemocytometric method relative to control. The following applies: T4 genotype ATCC 50492, 24 h. The class given is functional. In a few lines:
(§2)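 Trophozoites from PYG cultures at 30 °C were detached on ice and resuspended in PBS. They were exposed at 5×10^5 per well in RPMI-1640 at 30 °C for 24 h, stained with 0.1% Trypan blue for 5 min, and unstained cells were counted by hemocytometer. Untreated cells were the negative control and chlorhexidine the positive control. Significance was tested against methanol solvent. Duplicates; mean ± SE.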

The test system of data set [4] is Acanthamoeba castellanii. Nature of the data set: Antiamoebic activity against Acanthamoeba castellanii T4 genotype ATCC 50492 infected in human HaCaT cells assessed as reduction in amoeba-induced host cell cytopathogenicity at 100 ug/ml preincubated with amoeba for 2 hrs followed by incubation of suspension with host cell for 24 hrs by LDH release assay. Type of data set: functional, organism-based. In a few lines:
(§3)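 Amoebae were pretreated with compound for 2 h at 30 °C, pelleted at 3000g for 5 min, and resuspended in fresh RPMI-1640 to remove compound. They were then added to HaCaT monolayers for 24 h at 37 °C in 5% CO2. Supernatant LDH was read at 492 nm. % cytotoxicity was calculated against untreated and 0.1% Triton X-100 lysed cells. Duplicates; mean ± SE.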

Data set [5] concerns Acanthamoeba castellanii. Nature of the data set: Antiamoebic activity against Acanthamoeba castellanii T4 genotype ATCC 50492 trophozites assessed as reduction in viable cells at 100 ug/ml incubated for 24 hrs by trypan blue staining based hemocytometric method relative to control. The class given is functional. The following applies: T4 genotype ATCC 50492, 24 h. The essentials: as §2

Data set [6] deals with Acanthamoeba castellanii. In words: Antiamoebic activity against Acanthamoeba castellanii T4 genotype ATCC 50492 infected in human HaCaT cells assessed as reduction in amoeba-induced host cell cytopathogenicity at 100 ug/ml preincubated with amoeba for 2 hrs followed by incubation of suspension with host cell for 24 hrs by LDH release assay relative to control. The class given is functional. The following applies: T4 genotype ATCC 50492, HaCaT. The essentials: as §3
On the technique in general: Protection from cytopathic effect is a common read-out in antiviral testing.

Data set [7] deals with Acanthamoeba castellanii. In words: Inhibition of Acanthamoeba castellanii T4 genotype ATCC 50492 trophozites encystation at 100 ug/ml incubated for 72 hrs by hemocytometric method. Type of data set: functional, organism-based. The essentials: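 5×10^5 trophozoites in PBS were pretreated with compound for 15 min at room temperature. They were then transferred into encystation medium (50 mM MgCl2, 10% glucose) at 30 °C for 72 h. Trophozoites were lysed with 0.25% SDS for 10 min, and SDS-resistant cysts were counted by hemocytometer. Duplicates; mean ± SE; two-tailed t-test.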

The subject of data set [8] is HaCaT. In words: Cytotoxicity against human HaCaT cells at 100 ug/ml incubated for 24 hrs by LDH release assay relative to control. Type of data set: cell-based. The essentials: as §1
Data set [9] relates to Acanthamoeba castellanii. Nature of the data set: Antiamoebic activity against Acanthamoeba castellanii T4 genotype ATCC 50492 assessed as increase in pore formation at 100 ug/ml incubated for 2 hrs by FE-SEM analysis. Type of data set: functional, organism-based. In a few lines: (§4)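 Trophozoites were treated with compound, then fixed on glass coverslips in 2.5% glutaraldehyde in PBS at 4 °C for 2 h. Samples were dehydrated through 50–100% ethanol, air-dried and sputter-coated with platinum. Surface morphology was imaged by FESEM at several scales, with untreated amoebae for comparison.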

In data set [10] the test system is Acanthamoeba castellanii. Nature of the data set: Antiamoebic activity against Acanthamoeba castellanii T4 genotype ATCC 50492 assessed as increase in surface disintegration at 100 ug/ml incubated for 2 hrs by FE-SEM analysis. The class given is functional, organism-based. The essentials: as §4
Data set [11] concerns Acanthamoeba castellanii. Nature of the data set: Antiamoebic activity against Acanthamoeba castellanii T4 genotype ATCC 50492 trophozites assessed as reduction in viable cells at 100 ug/ml incubated for 24 hrs by trypan blue staining based hemocytometric method. Type of data set: functional, organism-based. In a few lines: as §2

On to `COc1ccc(-n2cnc3c(C)cccc3c2=O)cc1`, for which the inhibition result in the data set with Acanthamoeba castellanii [1] and in the data set on Acanthamoeba castellanii [4] was “Active” in each case. In addition, in the data set with HaCaT [2], the Activity result was “Non-Toxic”. Moreover, the inhibition (as a rule, the change of the read-out against control, counted positive when it falls) at 50 µg/mL in the data set with Acanthamoeba castellanii [3] was greater than 50%. In addition, the inhibition at 100 µg/mL with Acanthamoeba castellanii [5] was greater than 50%.

As to `Cc1cccc2c(=O)n(-c3ccc(I)cc3)cnc12`, the inhibition result with Acanthamoeba castellanii [1] is “Active”. The Activity result in the data set with HaCaT [2] is “Non-Toxic”. The inhibition at 50 µg/mL in the data set on Acanthamoeba castellanii [3] is greater than 60%. Further, the values for the inhibition at 100 µg/mL in the data set with Acanthamoeba castellanii [5] and in the data set on Acanthamoeba castellanii [6] were greater than 50% and 100%, respectively.

With `Cc1cccc2c(=O)n(-c3ccccc3I)cnc12`, the inhibition entry in the data set on Acanthamoeba castellanii [7] and with Acanthamoeba castellanii [1] was “Active” each time. Further, the inhibition at 50 µg/mL with Acanthamoeba castellanii [3] was greater than 60%. The values for the inhibition at 100 µg/mL in the data set on Acanthamoeba castellanii [5] and in the data set on Acanthamoeba castellanii [6] were greater than 80% and 100%, respectively. In the data set on HaCaT [8], this molecule gave an Activity of 8%.

As to `Cc1ccc(-n2cnc3c(C)cccc3c2=O)cc1`, the inhibition entry with Acanthamoeba castellanii [1] and in the data set on Acanthamoeba castellanii [4] was “Active” in each case. In the data set on HaCaT [2], the Activity entry is reported as “Non-Toxic”. Moreover, in the data set with Acanthamoeba castellanii [3], the inhibition at 50 µg/mL was greater than 50%. Also, the outcome in the data set on Acanthamoeba castellanii [9] and in the data set with Acanthamoeba castellanii [10] was Active. The inhibition at 100 µg/mL in the data set with Acanthamoeba castellanii [5] is greater than 50%.

As to `Cc1cccc2c(=O)n(-c3cccc(Br)c3)cnc12`, the inhibition entry in the data set on Acanthamoeba castellanii [1] and with Acanthamoeba castellanii [4] was “Active” each time. Also, in the data set with Acanthamoeba castellanii [3], the inhibition at 50 µg/mL was greater than 50%. Further, in the data set with Acanthamoeba castellanii [5], the inhibition at 100 µg/mL is greater than 50%. The same molecule yielded an Activity with HaCaT [8] of 11%.

Regarding `Cc1cccc2c(=O)n(-c3ccc(Br)cc3)cnc12`, the inhibition entry with Acanthamoeba castellanii [1] and in the data set with Acanthamoeba castellanii [4] was “Active” each time. Besides, the Activity result in the data set on HaCaT [2] is “Non-Toxic”. Also, the inhibition at 50 µg/mL with Acanthamoeba castellanii [3] is greater than 50%. The inhibition at 100 µg/mL with Acanthamoeba castellanii [5] was greater than 50%.

Consider `Cc1cccc2c(=O)n(-c3ccc(F)cc3)cnc12`, for which the inhibition result with Acanthamoeba castellanii [1] was “Active”. Besides, the Activity result in the data set with HaCaT [2] is listed as “Non-Toxic”. Moreover, the inhibition at 50 µg/mL with Acanthamoeba castellanii [3] is greater than 60%. In addition, the result in the data set on Acanthamoeba castellanii [9] and in the data set on Acanthamoeba castellanii [10] was Active. Further, the inhibition at 100 µg/mL in the data set with Acanthamoeba castellanii [5] was greater than 80%; with Acanthamoeba castellanii [6], 100%.

For the molecule `Cc1ccccc1-n1cnc2c(C)cccc2c1=O`, the inhibition result in the data set on Acanthamoeba castellanii [7] and with Acanthamoeba castellanii [1] was “Active” each time. In addition, the Activity result with HaCaT [2] is “Non-Toxic”. Also, the inhibition at 50 µg/mL with Acanthamoeba castellanii [3] was greater than 50%. Further, the inhibition at 100 µg/mL with Acanthamoeba castellanii [5] is greater than 50%; in the data set on Acanthamoeba castellanii [6], 100%.

With `Cc1cccc2c(=O)n(-c3ccc(F)cc3F)cnc12`, the inhibition result with Acanthamoeba castellanii [7], with Acanthamoeba castellanii [1] and with Acanthamoeba castellanii [4] was “Active” each time. Also, the Activity result with HaCaT [2] is reported as “Non-Toxic”. The inhibition at 50 µg/mL in the data set with Acanthamoeba castellanii [3] was greater than 50%. Also, the inhibition at 100 µg/mL with Acanthamoeba castellanii [5] was greater than 50%.

For `COc1ccc(OC)c(-n2cnc3c(C)cccc3c2=O)c1`, the inhibition result with Acanthamoeba castellanii [1] and with Acanthamoeba castellanii [4] was “Active” throughout. The Activity result in the data set with HaCaT [2] is on record as “Non-Toxic”. The inhibition at 50 µg/mL with Acanthamoeba castellanii [3] is greater than 50%. Besides, in the data set on Acanthamoeba castellanii [5], the inhibition at 100 µg/mL was greater than 50%.

For the molecule `Cc1cccc2c(=O)n(-c3cccc(F)c3)cnc12`, the inhibition result in the data set with Acanthamoeba castellanii [1] and in the data set on Acanthamoeba castellanii [4] was “Active” each time. Further, the Activity result with HaCaT [2] is listed as “Non-Toxic”. For the same molecule, in the data set on Acanthamoeba castellanii [3], the inhibition at 50 µg/mL is greater than 50%. For the same molecule, in the data set with Acanthamoeba castellanii [5], the inhibition at 100 µg/mL was greater than 80%.

Consider `CSc1cccc(-n2cnc3c(C)cccc3c2=O)c1`, for which the inhibition entry in the data set with Acanthamoeba castellanii [1] and in the data set on Acanthamoeba castellanii [4] was “Active” throughout. The Activity entry in the data set with HaCaT [2] is on record as “Non-Toxic”. In addition, the inhibition at 50 µg/mL with Acanthamoeba castellanii [3] is greater than 50%. For the same molecule, the inhibition at 100 µg/mL in the data set with Acanthamoeba castellanii [5] is greater than 50%.

`Cc1cccc2c(=O)n(-c3ccc(Cl)cc3)cnc12`: the inhibition entry with Acanthamoeba castellanii [1] and in the data set with Acanthamoeba castellanii [4] was “Active” in each case. Also, the Activity result in the data set on HaCaT [2] is “Non-Toxic”. The inhibition at 50 µg/mL in the data set with Acanthamoeba castellanii [3] was greater than 50%. The inhibition at 100 µg/mL in the data set on Acanthamoeba castellanii [5] is greater than 50%.

For `Cc1cc(C)cc(-n2cnc3c(C)cccc3c2=O)c1`, the inhibition entry with Acanthamoeba castellanii [1] and in the data set on Acanthamoeba castellanii [4] was “Active” in each case. The Activity result in the data set with HaCaT [2] was “Non-Toxic”. In addition, the inhibition entry with Acanthamoeba castellanii [11] was “inactive”.

In the case of `Cc1cccc2c(=O)n(-c3cccc(Cl)c3)cnc12`, the inhibition entry in the data set on Acanthamoeba castellanii [1] and with Acanthamoeba castellanii [4] was “Active” each time. For the same molecule, in the data set with HaCaT [2], the Activity result is recorded as “Non-Toxic”. For the same molecule, in the data set on Acanthamoeba castellanii [3], the inhibition at 50 µg/mL is greater than 50%. The inhibition at 100 µg/mL in the data set with Acanthamoeba castellanii [5] is greater than 50%.

Take `N=C(NCCCCCCNC(=N)NC(=N)Nc1ccc(Cl)cc1)NC(=N)Nc1ccc(Cl)cc1`: in the data set with Acanthamoeba castellanii [1], the inhibition entry was “Active”.
